In ChEMBL document CHEMBL4715761, “LAT1 activity of carboxylic acid bioisosteres: Evaluation of hydroxamic acids as substrates” (Bioorg Med Chem Lett, 2016):

Legend:
[1] = target: T1, Large neutral amino acids transporter small subunit 1 (Homo sapiens, UniProt Q01650); assay: Inhibition of human LAT1 expressed in HEK293-T-Rex cells assessed as inhibition of [3H]-gabapentin uptake by scintillation counting cis-inhibition assay relative to BCH inhibition (RV = 100%); format: cell-based
[2] = target: T1, Large neutral amino acids transporter small subunit 1; assay: Inhibition of human LAT1 expressed in HEK293-T-Rex cells assessed as inhibition of [3H]-gabapentin uptake at 200 uM by scintillation counting cis-inhibition assay; format: cell-based
In short: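 HEK cells overexpressing human LAT1; test compound at 200 μM added during [3H]-gabapentin uptake (cis-inhibition). Reported as % inhibition relative to background signal without test compound; cell data at least in triplicate.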

T1 sequence (Q01650 whole entry): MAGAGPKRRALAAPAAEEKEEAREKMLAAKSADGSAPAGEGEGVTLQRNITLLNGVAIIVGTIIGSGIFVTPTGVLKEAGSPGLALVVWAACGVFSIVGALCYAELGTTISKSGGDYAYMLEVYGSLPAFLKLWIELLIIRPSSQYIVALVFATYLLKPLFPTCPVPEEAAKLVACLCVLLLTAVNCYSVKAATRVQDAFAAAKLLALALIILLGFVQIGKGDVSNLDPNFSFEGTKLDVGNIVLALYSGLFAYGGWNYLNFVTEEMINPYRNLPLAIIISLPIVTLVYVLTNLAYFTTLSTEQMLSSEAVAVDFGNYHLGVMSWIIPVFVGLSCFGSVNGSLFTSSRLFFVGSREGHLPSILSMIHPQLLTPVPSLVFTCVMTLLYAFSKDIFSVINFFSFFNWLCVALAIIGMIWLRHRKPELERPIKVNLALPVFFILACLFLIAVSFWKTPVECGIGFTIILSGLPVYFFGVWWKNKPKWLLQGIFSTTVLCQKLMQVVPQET

SMILES | IC50 [1] [µM] | inhibition [2] [%]
CC[C@H](C)[C@H](N)C(=O)NO | > 200 | 
N[C@@H](Cc1ccccc1)c1nnn[nH]1 |  | 11
NCC(=O)NO | > 200 | 38
CC(C)C[C@H](N)C(=O)NO | > 200 | 50
N[C@@H](Cc1c[nH]c2ccccc12)C(=O)NO |  | 35
N[C@@H](Cc1ccc(O)cc1)C(=O)NO |  | 39
CS(=O)(=O)NC(=O)[C@@H](N)Cc1ccc(O)cc1 |  | 12
CC[C@H](C)[C@H](N)C(=O)O [ISOLEUCINE] | 150 | 
CC(C)C[C@H](N)C(=O)O [LEUCINE] | 87 | 
CC(C)C[C@H](N)C(N)=O | > 200 | 
CSCC[C@H](N)C(=O)NO | > 200 | 
CS(=O)(=O)NC(=O)[C@@H](N)Cc1ccccc1 |  | 15
CSCC[C@H](N)C(=O)O [METHIONINE] | 180 | 
CONC(=O)[C@@H](N)CC(C)C | > 200 | 
NCC(=O)O [GLYCINE] | > 200 | 33
